Values belong to the compound of their own block, whether it stands above or below them.
Key:
Homo sapiens [1] = organism: Homo sapiens; experiment: In vitro inhibition of platelet aggregation induced by […] (PRP incubated for 5 minutes at 37 degree C) at 10e-5 M; No significance; format: functional
Rattus norvegicus [2] = experiment: Antihypertensive activity in spontaneously hypertensive rats (SHR) measured by percentage fall in arterial pressure (AP) at 25 mg/kg administered intraperitoneally at 5 h; format: functional, Artery; conditions: route intraperitoneal
In short: (§1)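 Unanesthetized Okamoto-strain SHR, male and female, 8 weeks old, 300–350 g, systolic pressure ≥190 mmHg, heart rate 400–650 beats/min; five animals per dose. Given ip at 2.5 mL/kg, dissolved or suspended in normal saline or saline with 0.2% (carboxymethyl)cellulose and 1.0% Tween 80. Tail AP and CR recorded by mechanical transduction at set times; reported as percentage fall from control.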

Rattus norvegicus [3] = experiment: Antihypertensive activity in spontaneously hypertensive rats (SHR) measured by percentage fall in cardiac rhythm (CR) at 25 mg/kg administered intraperitoneally at 1 h; format: functional, Heart; conditions: route intraperitoneal; in short: as §1
Homo sapiens [4] = organism: Homo sapiens; experiment: In vitro inhibition of platelet aggregation induced by AA (PRP incubated for 60 minutes at 37 degree C) at 10e-5 M; No significance; format: functional
In short: (§2)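 Human venous blood anticoagulated with 3.8% sodium citrate (1:9). PRP from centrifugation at 800 rpm for 10 min at room temperature. Count adjusted with PPP to […]. Compound in saline with 10% ethylene glycol is added to PRP and incubated at 37 °C before the agonist. Agonists: ADP 2×10^-5 M, AA 0.6 mM, PGH2 2.8 μM, adrenaline 0.6 μM. Born absorbance aggregometry; n = 5.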

Homo sapiens [5] = organism: Homo sapiens; experiment: In vitro inhibition of platelet aggregation induced by ADP-II (PRP incubated for 5 minutes at 37 degree C) at 10e-5 M; No significance; format: functional; in short: as §2
Homo sapiens [6] = organism: Homo sapiens; experiment: In vitro inhibition of platelet aggregation induced by ADP-II (PRP incubated for 60 minutes at 37 degree C) at 10e-5 M; format: functional; conditions: 1 h; in short: as §2
Rattus norvegicus [7] = experiment: Antihypertensive activity in spontaneously hypertensive rats (SHR) measured by percentage fall in cardiac rhythm (CR) at 25 mg/kg administered intraperitoneally at 5 h; No significance; format: functional, organism-based; set-up: dose 25 mg/kg; conditions: Heart
In short: (§3)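 Conscious SHR (Okamoto strain), 8 weeks old, male and female, 300–350 g, systolic BP ≥190 mmHg, CR 400–650 beats/min. Given ip or po at 2.5 mL/kg in normal saline or saline with 0.2% (carboxymethyl)cellulose and 1.0% Tween 80. Tail AP and CR recorded by mechanical transduction at 1, 3, 5 and 24 h, five animals per dose. Effect expressed as % fall versus control.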

Rattus norvegicus [8] = experiment: Antihypertensive activity in spontaneously hypertensive rats (SHR) measured by percentage fall in cardiac rhythm (CR) at 25 mg/kg administered intraperitoneally at 3 h; format: functional, Heart; conditions: route intraperitoneal; in short: as §1
Rattus norvegicus [9] = experiment: Antihypertensive activity in spontaneously hypertensive rats (SHR) measured by percentage fall in arterial pressure (AP) at 25 mg/kg administered intraperitoneally at 1 h; format: functional, Artery; conditions: route intraperitoneal; in short: as §1
Rattus norvegicus [10] = experiment: Antihypertensive activity in spontaneously hypertensive rats (SHR) measured by percentage fall in arterial pressure (AP) at 25 mg/kg administered intraperitoneally at 3 h; format: functional, Artery; conditions: route intraperitoneal; in short: as §1
Homo sapiens [11] = organism: Homo sapiens; experiment: In vitro inhibition of platelet aggregation induced by DD (PRP incubated for 5 minutes at 37 degree C) at 10e-5 M;No significance; format: functional; in short: as §2
Homo sapiens [12] = organism: Homo sapiens; experiment: In vitro inhibition of platelet aggregation induced by […] (PRP incubated for 5 minutes at 37 degree C) at 5 e-6 M;No significance; format: functional
Rattus norvegicus [13] = experiment: Antihypertensive activity in spontaneously hypertensive rats (SHR) measured by percentage fall in arterial pressure (AP) at 25 mg/kg administered intraperitoneally at 3 h;No significance; format: functional, organism-based; set-up: dose 25 mg/kg; conditions: Artery; in short: as §1
Rattus norvegicus [14] = experiment: Antihypertensive activity in spontaneously hypertensive rats (SHR) measured by percentage fall in arterial pressure (AP) at 25 mg/kg administered intraperitoneally at 5 h;No significance; format: functional, organism-based; set-up: dose 25 mg/kg; conditions: Artery; in short: as §1
Homo sapiens [15] = organism: Homo sapiens; experiment: In vitro inhibition of platelet aggregation induced by AA (PRP incubated for 60 minutes at 37 degree C) at 10e-5 M;No significance; format: functional; in short: as §2
Homo sapiens [16] = organism: Homo sapiens; experiment: In vitro inhibition of platelet aggregation induced by AA (PRP incubated for 60 minutes at 37 degree C) at 5e-6 M;No significance; format: functional; in short: as §2
Homo sapiens [17] = organism: Homo sapiens; experiment: In vitro inhibition of platelet aggregation induced by ADP-II (PRP incubated for 5 minutes at 37 degree C) at 10e-5 M; format: functional; in short: as §2
Rattus norvegicus [18] = experiment: Antihypertensive activity in spontaneously hypertensive rats (SHR) measured by percentage fall in cardiac rhythm (CR) at 25 mg/kg administered intraperitoneally at 24 h; format: functional, Heart; conditions: route intraperitoneal; in short: as §1
Rattus norvegicus [19] = experiment: Antihypertensive activity in spontaneously hypertensive rats (SHR) measured by percentage fall in cardiac rhythm (CR) at 25 mg/kg administered intraperitoneally at 5 h; format: functional, Heart; conditions: route intraperitoneal; in short: as §3
Rattus norvegicus [20] = experiment: Antihypertensive activity in spontaneously hypertensive rats (SHR) measured by percentage fall in arterial pressure (AP) at 25 mg/kg administered intraperitoneally at 24 h;No significance; format: functional, organism-based; set-up: dose 25 mg/kg; conditions: Artery; in short: as §1
Cavia porcellus [21] = experiment: Effect on thromboxane synthetase activity on ex vivo platelet aggregation induced by PGE-2 at 100 mg/kg expressed as percent increase; format: functional
In short: (§4)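 Fasted male or female guinea pigs (250–300 g, five per group) dosed orally in normal saline or saline with 0.2% (carboxymethyl)cellulose/1.0% Tween 80; controls given vehicle. Under ether, cardiac blood collected into 3.8% citrate. PRP adjusted to […] and aggregation induced by ADP (second wave) or AA, read by absorbance aggregometry. PGE2 and TXB2 measured by RIA.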

Cavia porcellus [22] = experiment: Effect on thromboxane synthetase activity on ex vivo platelet aggregation induced by TXB2 at 100 mg/kg expressed as percent increase; format: functional; in short: as §4
[23] = Effect on thromboxane synthetase activity on in vitro platelet aggregation induced by AA at 10e -5 M expressed as percent increase in PGE-2; format: functional, Homo sapiens
In short: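 Human citrated PRP adjusted to 200 000 […], compound at 10^-5 M final in saline/10% ethylene glycol, incubated at 37 °C. Aggregation induced with arachidonic acid 0.6 mM and read by Born absorbance aggregometry. PGE2 and TXB2 in the aggregated samples measured by radioimmunoassay. n = 5.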

Cavia porcellus [24] = experiment: Ex vivo inhibition of platelet aggregation induced by AA at 100 mg/kg; format: functional; in short: as §4
Cavia porcellus [25] = experiment: Ex vivo inhibition of platelet aggregation induced by ADP-II at 100 mg/kg; format: functional; in short: as §4
Rattus norvegicus [26] = experiment: Antihypertensive activity in spontaneously hypertensive rats (SHR) measured by percentage fall in cardiac rhythm (CR) at 50 mg/kg administered intraperitoneally at 24 h; format: functional, Heart; conditions: route intraperitoneal; in short: as §3
Rattus norvegicus [27] = experiment: Antihypertensive activity in spontaneously hypertensive rats (SHR) measured by percentage fall in cardiac rhythm (CR) at 50 mg/kg administered intraperitoneally at 3 h; format: functional, Heart; conditions: route intraperitoneal; in short: as §3
Rattus norvegicus [28] = experiment: Antihypertensive activity in spontaneously hypertensive rats (SHR) measured by percentage fall in cardiac rhythm (CR) at 50 mg/kg administered intraperitoneally at 5 h; format: functional, Heart; conditions: route intraperitoneal; in short: as §3
Homo sapiens [29] = organism: Homo sapiens; experiment: In vitro inhibition of platelet aggregation induced by ADP-II (PRP incubated for 5 minutes at 37 degree C) at 10e-6 M; format: functional; in short: as §2
Homo sapiens [30] = organism: Homo sapiens; experiment: In vitro inhibition of platelet aggregation induced by ADP-II (PRP incubated for 60 minutes at 37 degree C) at 5e-6 M; format: functional; in short: as §2
Homo sapiens [31] = organism: Homo sapiens; experiment: In vitro inhibition of platelet aggregation induced by DD (PRP incubated for 5 minutes at 37 degree C) at 10e-5 M; format: functional; in short: as §2
Homo sapiens [32] = organism: Homo sapiens; experiment: In vitro inhibition of platelet aggregation induced by PGH-2 (PRP incubated for 60 minutes at 37 degree C) at 10e-5 M; format: functional; conditions: 1 h; in short: as §2
Rattus norvegicus [33] = experiment: Antihypertensive activity in spontaneously hypertensive rats (SHR) measured by percentage fall in arterial pressure (AP) at 50 mg/kg administered intraperitoneally at 24 h; format: functional, Artery; conditions: route intraperitoneal; in short: as §1
Rattus norvegicus [34] = experiment: Antihypertensive activity in spontaneously hypertensive rats (SHR) measured by percentage fall in arterial pressure (AP) at 50 mg/kg administered intraperitoneally at 3 h; format: functional, Artery; conditions: route intraperitoneal; in short: as §1
Rattus norvegicus [35] = experiment: Antihypertensive activity in spontaneously hypertensive rats (SHR) measured by percentage fall in arterial pressure (AP) at 50 mg/kg administered intraperitoneally at 5 h; format: functional, Artery; conditions: route intraperitoneal; in short: as §1
Homo sapiens [36] = organism: Homo sapiens; experiment: Inhibition of platelet aggregation induced by AA (PRP incubated for 60 minutes at 37 degree C) at 10e-5 M; format: functional; conditions: 1 h; in short: as §2
[37] = biological target: T1, Thromboxane-A synthase (Homo sapiens) (UniProt P24557); experiment: Effect on thromboxane synthetase activity on in vitro platelet aggregation induced by AA at 10e -5 M expressed as percent inhibition of TXB2
T1 sequence (whole entry): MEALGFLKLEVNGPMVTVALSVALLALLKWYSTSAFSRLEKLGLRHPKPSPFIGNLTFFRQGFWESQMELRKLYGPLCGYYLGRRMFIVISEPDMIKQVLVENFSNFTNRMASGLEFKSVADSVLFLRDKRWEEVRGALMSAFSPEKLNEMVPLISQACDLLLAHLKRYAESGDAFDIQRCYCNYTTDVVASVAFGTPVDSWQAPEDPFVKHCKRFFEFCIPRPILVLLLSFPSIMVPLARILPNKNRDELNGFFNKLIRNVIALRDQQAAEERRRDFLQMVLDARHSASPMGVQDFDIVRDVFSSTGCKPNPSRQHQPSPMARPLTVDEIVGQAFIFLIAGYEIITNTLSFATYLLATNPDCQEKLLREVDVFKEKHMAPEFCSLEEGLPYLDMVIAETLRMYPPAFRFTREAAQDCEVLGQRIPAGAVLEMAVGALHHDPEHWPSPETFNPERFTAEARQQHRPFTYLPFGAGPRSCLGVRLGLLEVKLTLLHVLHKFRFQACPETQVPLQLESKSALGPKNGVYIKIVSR

SMILES: COc1ccc2[nH]c3c(O)nncc3c2c1
inhibition (Homo sapiens [1]): No significant values
Decrease in AP (Rattus norvegicus [2]): 5%
Decrease in CR (Rattus norvegicus [3]): 7%
inhibition (Homo sapiens [4]): No significant values
inhibition (Homo sapiens [5]): No significant values
inhibition at 10 µM (Homo sapiens [6]): 100%
inhibition (Rattus norvegicus [7]): No significant values
Decrease in CR (Rattus norvegicus [8]): 5%
Decrease in AP (Rattus norvegicus [9]): 10%
Decrease in AP (Rattus norvegicus [10]): 10%

SMILES: Oc1ccc2[nH]c3c(O)nncc3c2c1
inhibition (Homo sapiens [11]): No significant values
inhibition (Homo sapiens [12]): No significant values
Decrease in AP (Rattus norvegicus [13]): No significant values
Decrease in AP (Rattus norvegicus [14]): No significant values
inhibition (Homo sapiens [15]): No significant values
inhibition (Homo sapiens [16]): No significant values
inhibition at 10 µM (Homo sapiens [17]): 87%
inhibition at 10 µM (Homo sapiens [6]): 100%
Decrease in CR (Rattus norvegicus [18]): -8%
Decrease in CR (Rattus norvegicus [8]): -11%
Decrease in CR (Rattus norvegicus [19]): -7%
Decrease in AP (Rattus norvegicus [20]): No significant values

Inhibition % [37]: 50%
SMILES: Oc1[nH]ncc2c3cc(OCc4ccccc4)ccc3nc1-2
Increase (Cavia porcellus [21]): 30%
inhibition in vivo at 100 mg/kg (Cavia porcellus [22]): 50%
Increase [23]: 270%
inhibition in vivo at 100 mg/kg (Cavia porcellus [24]): 100%
inhibition in vivo at 100 mg/kg (Cavia porcellus [25]): 100%
Decrease in CR (Rattus norvegicus [26]): 9%
Decrease in CR (Rattus norvegicus [27]): 10%
Decrease in CR (Rattus norvegicus [28]): 15%
inhibition (Homo sapiens [16]): No significant values
inhibition at 10 µM (Homo sapiens [17]): 60%
inhibition at 1 µM (Homo sapiens [29]): 40%
inhibition at 10 µM (Homo sapiens [6]): 100%
Inhibition (Homo sapiens [30]): 80%
inhibition at 10 µM (Homo sapiens [31]): 100%
inhibition at 10 µM (Homo sapiens [32]): 100%
Decrease in AP (Rattus norvegicus [33]): 7%
Decrease in AP (Rattus norvegicus [34]): 12%
Decrease in AP (Rattus norvegicus [35]): 13%
inhibition at 10 µM (Homo sapiens [36]): 100%
